The results in this text go back to ChEMBL document CHEMBL2203244, “Discovery and optimization of a series of 2-aminothiazole-oxazoles as potent phosphoinositide 3-kinase γ inhibitors” (Bioorg Med Chem Lett, 2012).

≈ marks a conversion by molar mass, not a printed value.

For series [1], the target named is T1, Phosphatidylinositol 4,5-bisphosphate 3-kinase catalytic subunit gamma isoform (Homo sapiens, UniProt P48736). Nature of the series: Inhibition of human PI3Kgamma using phosphatidylinositol as substrate and [33gammaP]ATP after 2 hrs by scintillation counting. A digest of the protocol: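 Recombinant human PI3Kγ (20 ng) incubated 2 h at 30 °C with test inhibitor or DMSO in 20 mM Tris–HCl pH 7.4, 5 mM MgCl2, 5 mM DTT, with ATP/[33P]ATP and PtdIns/PtdSer lipid vesicles as substrate. Reaction stopped with 25 mM EDTA. Product captured on phospholipid scintillant-coated plates, washed with PBS, and bound radioactivity counted by scintillation.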

Series [2] deals with Phosphatidylinositol 4,5-bisphosphate 3-kinase catalytic subunit alpha isoform (Homo sapiens, UniProt P42336). Nature of the series: Inhibition of human PI3Kalpha using phosphatidylinositol as substrate and [33gammaP]ATP after 2 hrs by scintillation counting. A digest of the protocol:
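Recombinant human PI3Kα (20 ng) incubated 2 h at 30 °C in 20 mM Tris–HCl pH 7.4, 5 mM MgCl₂, 5 mM DTT with unlabelled ATP plus [γ-³³P]ATP and lipid vesicles of PtdIns and 25 µM PtdSer (final), with inhibitor or DMSO. Stopped with 25 mM EDTA, captured on phospholipid scintillant-coated plate, PBS-washed, bound counts per second read.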

The species named for series [3] is Homo sapiens. As to the kind of experiment: Selectivity ratio of IC50 for human PI3Kalpha to IC50 for human PI3Kgamma. A digest of the protocol:
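Human PI3Kα and PI3Kγ (20 ng each) assayed by the same radiometric lipid-kinase procedure: 2 h at 30 °C, pH 7.4 Tris buffer with MgCl2 and DTT, [33P]ATP and PtdIns/PtdSer vesicles, stopped with EDTA, captured on scintillant-coated plates and counted. Ratio taken as the PI3Kα IC50 divided by the PI3Kγ IC50.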

Series [4] addresses Phosphatidylinositol 4,5-bisphosphate 3-kinase catalytic subunit gamma isoform (Mus musculus, UniProt Q9JHG7). Nature of the series: Inhibition of PI3Kgamma in mouse RAW264.7 cells assessed as inhibition of C5a-induced PKB/Akt phosphorylation incubated for 30 mins prior to C5a-induction measured after 5 mins by immunostaining method. It is filed as cell-based. The method in brief: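 Raw264.7 murine macrophage-like cells seeded at 8 × 10⁶ per well, grown 24 h, switched to serum-free 0.1% BSA medium for 3 h at 37 °C. Pretreated with or without a range of inhibitor concentrations for 30 min, then stimulated with 5 nM C5a for 5 min at 37 °C. PKB/Akt phosphorylation scored as the cellular read-out.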

Series [5] is described as follows: Aqueous solubility of the compound. The series is classed as physicochemical. Conditions: water (aqueous). The method in brief:
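Solubility determined in water.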

A short description of series [6]: Permeability of the compound at pH 6.2 by PAMPA assay. It is filed as ADME. As to conditions: read-out: permeability. The method in brief: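 PAMPA membrane permeability measured at pH 6.2, reported as Pe in cm/s.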
The target in series [7] is T1, Phosphatidylinositol 4,5-bisphosphate 3-kinase catalytic subunit gamma isoform.

T1 sequence (P48736 whole entry, canonical isoform): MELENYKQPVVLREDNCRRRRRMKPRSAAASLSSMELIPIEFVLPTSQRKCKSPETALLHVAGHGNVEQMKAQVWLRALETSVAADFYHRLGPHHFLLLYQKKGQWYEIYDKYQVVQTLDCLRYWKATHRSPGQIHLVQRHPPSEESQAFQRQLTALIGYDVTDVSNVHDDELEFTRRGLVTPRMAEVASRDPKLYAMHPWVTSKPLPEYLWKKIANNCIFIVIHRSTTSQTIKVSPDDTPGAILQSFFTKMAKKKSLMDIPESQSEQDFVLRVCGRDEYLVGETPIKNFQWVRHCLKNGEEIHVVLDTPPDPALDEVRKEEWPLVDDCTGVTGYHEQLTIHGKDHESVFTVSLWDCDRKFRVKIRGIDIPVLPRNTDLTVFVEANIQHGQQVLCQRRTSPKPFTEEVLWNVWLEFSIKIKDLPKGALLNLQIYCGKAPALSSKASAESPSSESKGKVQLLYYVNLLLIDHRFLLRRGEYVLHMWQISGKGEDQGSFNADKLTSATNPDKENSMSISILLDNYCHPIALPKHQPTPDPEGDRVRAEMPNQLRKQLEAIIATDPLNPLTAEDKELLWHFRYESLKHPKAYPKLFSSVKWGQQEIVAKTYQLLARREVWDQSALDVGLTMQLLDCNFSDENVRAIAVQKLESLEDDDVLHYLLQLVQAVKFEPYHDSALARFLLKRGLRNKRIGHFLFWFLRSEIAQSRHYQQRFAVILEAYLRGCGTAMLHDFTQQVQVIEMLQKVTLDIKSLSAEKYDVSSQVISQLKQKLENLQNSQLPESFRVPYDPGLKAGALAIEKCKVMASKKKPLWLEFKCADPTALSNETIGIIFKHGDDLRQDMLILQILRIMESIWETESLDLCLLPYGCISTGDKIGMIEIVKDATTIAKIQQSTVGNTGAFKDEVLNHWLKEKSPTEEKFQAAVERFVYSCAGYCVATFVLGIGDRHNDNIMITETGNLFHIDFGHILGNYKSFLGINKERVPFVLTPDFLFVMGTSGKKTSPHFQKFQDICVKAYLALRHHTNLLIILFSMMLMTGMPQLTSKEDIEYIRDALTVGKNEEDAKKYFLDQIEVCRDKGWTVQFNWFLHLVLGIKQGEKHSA
Phosphatidylinositol 4,5-bisphosphate 3-kinase catalytic subunit gamma isoform (Mus musculus, UniProt Q9JHG7), sequence (Q9JHG7 whole entry, canonical isoform): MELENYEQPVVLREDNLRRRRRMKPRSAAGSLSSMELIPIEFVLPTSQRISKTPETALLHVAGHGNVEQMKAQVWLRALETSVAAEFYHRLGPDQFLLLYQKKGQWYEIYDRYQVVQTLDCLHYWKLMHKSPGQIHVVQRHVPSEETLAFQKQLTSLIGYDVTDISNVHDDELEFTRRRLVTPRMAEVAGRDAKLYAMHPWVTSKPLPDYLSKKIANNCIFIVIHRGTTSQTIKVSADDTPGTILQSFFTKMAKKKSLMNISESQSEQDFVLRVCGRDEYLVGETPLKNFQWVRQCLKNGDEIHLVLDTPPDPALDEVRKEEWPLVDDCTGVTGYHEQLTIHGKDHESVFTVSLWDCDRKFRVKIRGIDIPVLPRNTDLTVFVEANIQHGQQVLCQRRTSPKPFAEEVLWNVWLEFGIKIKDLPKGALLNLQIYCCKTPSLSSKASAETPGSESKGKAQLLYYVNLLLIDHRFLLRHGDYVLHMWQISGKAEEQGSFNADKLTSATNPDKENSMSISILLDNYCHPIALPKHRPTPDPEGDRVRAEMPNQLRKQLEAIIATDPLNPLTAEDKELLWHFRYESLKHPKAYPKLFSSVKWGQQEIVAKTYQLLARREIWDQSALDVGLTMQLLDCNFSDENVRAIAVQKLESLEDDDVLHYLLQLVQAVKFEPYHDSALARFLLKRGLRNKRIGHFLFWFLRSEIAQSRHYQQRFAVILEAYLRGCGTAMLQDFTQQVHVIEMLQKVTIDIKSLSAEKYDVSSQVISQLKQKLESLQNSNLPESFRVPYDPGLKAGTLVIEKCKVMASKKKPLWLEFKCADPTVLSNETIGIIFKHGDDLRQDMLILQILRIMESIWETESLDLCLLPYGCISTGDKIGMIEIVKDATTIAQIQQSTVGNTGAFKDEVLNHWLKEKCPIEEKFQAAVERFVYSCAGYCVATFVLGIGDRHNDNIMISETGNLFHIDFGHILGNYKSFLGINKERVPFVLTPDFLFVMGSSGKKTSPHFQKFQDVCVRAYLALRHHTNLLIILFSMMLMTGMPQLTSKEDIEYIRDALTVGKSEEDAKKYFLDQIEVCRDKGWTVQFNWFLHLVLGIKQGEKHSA
Phosphatidylinositol 4,5-bisphosphate 3-kinase catalytic subunit alpha isoform, sequence (P42336 whole entry, canonical isoform): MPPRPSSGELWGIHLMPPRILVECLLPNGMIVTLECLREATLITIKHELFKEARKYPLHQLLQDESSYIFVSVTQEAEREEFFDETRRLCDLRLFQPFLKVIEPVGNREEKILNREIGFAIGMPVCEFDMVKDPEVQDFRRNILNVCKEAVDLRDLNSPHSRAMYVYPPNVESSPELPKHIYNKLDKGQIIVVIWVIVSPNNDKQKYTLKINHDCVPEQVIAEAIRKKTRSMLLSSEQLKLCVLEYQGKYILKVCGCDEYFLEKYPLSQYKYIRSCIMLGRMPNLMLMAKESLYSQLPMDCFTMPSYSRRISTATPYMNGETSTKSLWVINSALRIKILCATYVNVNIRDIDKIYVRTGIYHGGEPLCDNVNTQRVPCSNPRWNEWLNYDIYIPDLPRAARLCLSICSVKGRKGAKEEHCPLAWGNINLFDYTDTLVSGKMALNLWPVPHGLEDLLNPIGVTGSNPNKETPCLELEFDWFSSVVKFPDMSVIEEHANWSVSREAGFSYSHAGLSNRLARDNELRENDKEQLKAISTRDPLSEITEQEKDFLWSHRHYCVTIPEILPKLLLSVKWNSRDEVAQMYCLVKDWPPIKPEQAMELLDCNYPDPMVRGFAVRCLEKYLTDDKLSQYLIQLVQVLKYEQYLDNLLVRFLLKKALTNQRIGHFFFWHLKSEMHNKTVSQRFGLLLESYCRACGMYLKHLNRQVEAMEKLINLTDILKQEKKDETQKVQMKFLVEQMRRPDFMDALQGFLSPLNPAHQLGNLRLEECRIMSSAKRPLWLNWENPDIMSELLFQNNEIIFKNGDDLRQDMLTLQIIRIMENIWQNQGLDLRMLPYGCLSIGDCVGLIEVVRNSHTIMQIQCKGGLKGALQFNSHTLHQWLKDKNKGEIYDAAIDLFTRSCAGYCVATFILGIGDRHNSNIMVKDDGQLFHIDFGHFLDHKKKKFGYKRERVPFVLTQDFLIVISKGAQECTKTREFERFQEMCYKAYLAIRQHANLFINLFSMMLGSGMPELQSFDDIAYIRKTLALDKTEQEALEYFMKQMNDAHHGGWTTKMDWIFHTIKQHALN

The term IC50 denotes the concentration that gives 50% inhibition. Turning to `CC(=O)Nc1nc(C)c(-c2cnc(Sc3cccnc3)o2)s1`, the IC50 was 16 nM in series [1], 112 nM in series [2] and 279 nM in series [4]. In addition, the Ratio IC50 in series [3] came out at 7.
Turning to `CC(=O)Nc1nc(C)c(-c2cnc(N3CCCC(O)C3)o2)s1` (stereo not given), the values for the IC50 in series [1] and in series [4] were 14 nM and 237 nM, respectively.
Regarding `CC(=O)Nc1nc(C)c(-c2cnc(Nc3ccc(Cl)nc3)o2)s1`, the IC50 in series [1] was 24 nM; in series [4], 1040 nM.
Taken in the same sequence, the figures for `CC(=O)Nc1nc(C)c(-c2cnc(Cc3cccc(C(=O)O)c3)o2)s1` were 223 nM and above 10000 nM.
In the case of `CC(=O)Nc1nc(C)c(-c2cnc(Cc3cccnc3)o2)s1`, in series [1], the IC50 was 95 nM.
Turning to `CC(=O)Nc1nc(C)c(-c2cnc(Nc3cccnc3)o2)s1`, the values for the IC50 in series [1], in series [2] and in series [4] were 12 nM, 102 nM and 431 nM, respectively. Besides, in series [3], the Ratio IC50 came out at 9.
As to `CC(=O)Nc1nc(C)c(-c2cnc(C)o2)s1`, in series [1], the IC50 was 181 nM.
Regarding `CC(=O)Nc1nc(C)c(-c2cnc(Oc3cccnc3)o2)s1`, the 50% inhibitory concentration (IC50) was found to be 117 nM in series [1] and 1670 nM in series [4].
What is called solubility is the concentration that dissolves in the medium under given conditions. With `CC(=O)Nc1nc(C)c(-c2cnc(C(C)(C)C)o2)s1`, the IC50 in series [1] was 3 nM; in series [2], 15 nM; in series [4] it was 113 nM. For the same molecule, the solubility in series [5] was found to be 35.2 µg/mL (≈ 126 µM). Moreover, in series [6], the Papp came out at 88.4 ×10⁻⁶ cm/s. The Ratio IC50 in series [3] came to 5.
Regarding `CC(=O)Nc1nc(C)c(-c2cnc(C(C)(C)O)o2)s1`, the IC50 was found to be 25 nM in series [1] and 369 nM in series [4].
For `CSc1ncc(-c2sc(NC(C)=O)nc2C)o1`, the IC50 was 22 nM in series [1] and 322 nM in series [4].
Take `CC(=O)Nc1nc(C)c(-c2cnc(-c3cccnc3)o2)s1`: the IC50 in series [1] stood at 3 nM; in series [2], 46 nM; in series [4], 59 nM. The molecule also yielded a solubility in series [5] of 0.39 µg/mL (≈ 1.3 µM). Besides, the Papp in series [6] was found to be 77.3 ×10⁻⁶ cm/s. In addition, the Ratio IC50 in series [3] amounted to 15.
Consider `CC(=O)Nc1nc(C)c(-c2cnc(S(C)(=O)=O)o2)s1`, for which the IC50 is 12 nM in series [1], 195 nM in series [2] and 222 nM in series [4]. Further, the Ratio IC50 in series [3] was found to be 16.
Taken in the same sequence, the figures for `CC(=O)Nc1nc(C)c(-c2cnc(CC(F)(F)F)o2)s1` were 10 nM, 43 nM, 88 nM and 4.
In series [1], `COc1ncc(-c2sc(NC(C)=O)nc2C)o1` returned an IC50 of 250 nM.
Regarding `CC(=O)Nc1nc(C)c(-c2csc(Nc3cccc(C(=O)O)c3)n2)s1`, in series [7], it took 5 nM to reach half-maximal inhibition (IC50).
Molecule `CC(=O)Nc1nc(C)c(-c2cnc(CO)o2)s1` displayed an IC50 in series [1] of 161 nM.
Take `CC(=O)Nc1nc(C)c(-c2cnc(Nc3cccc(C(=O)O)c3)o2)s1`: the IC50 in series [1] is 12 nM; in series [2], 328 nM; in series [4] it was above 10000 nM. In addition, in series [6], the Papp was 1.4 ×10⁻⁶ cm/s. For the same molecule, in series [3], the Ratio IC50 amounted to 27.
For `CC(=O)Nc1nc(C)c(-c2cnc(N(C)C)o2)s1`, the IC50 in series [1] was determined as 46 nM; in series [4], 1220 nM.
For `CC(=O)Nc1nc(C)c(-c2cnc(Nc3ccc(Cl)cc3)o2)s1`, the IC50 in series [1] was determined as 346 nM.
As to `CC(=O)Nc1nc(C)c(-c2cnc(N3CCOCC3)o2)s1`, the IC50 in series [1] was 24 nM; in series [4], 599 nM.
